# According to ChEMBL document CHEMBL5154701, “Thieno[2,3-d]pyrimidine-2,4(1H,3H)-dione Derivative Inhibits d-Dopachrome Tautomerase Activity and Suppresses the Proliferation of Non-Small Cell Lung Cancer Cells” (J Med Chem, 2022):
# Activity calls are given as the source filed them. No cut-off for these calls is given here.
# Experiments:
# [1] = Inhibition of human recombinant MIF2 tautomerase activity expressed in bacterial expression system assessed as PP conversion incubated for 10 mins by tautomerase assay
# [2] = Solubility of the compound; format: physicochemical
# [3] = test system: A549; assay: Inhibition of colony formation in human A549 cells assessed as colony number measured after 5 days by crystal violet staining method; format: functional, cell-based; conditions: dose 1-10 µM, time 5.0 day, DDE = dose-dependent effect
# Outline: (§1)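 Seeded at 1000 cells/well in RPMI-1640 with 10% FBS and incubated overnight. Exposed to compound or DMSO for 5 days. Fixed in 4% paraformaldehyde for 20 min, then stained with 0.5% crystal violet for 20 min. Colonies imaged, dissolved in acetic acid, and absorbance read at 590 nm. Values relative to DMSO wells. Three experiments, mean ± SD.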
# [4] = test system: NCI-H1299; assay: Inhibition of colony formation in human NCI-H1299 cells at 10 uM measured after 5 days by crystal violet staining method; format: functional; conditions: NCI-H1299, 120 h, time 5 day; outline: as §1
# [5] = test system: NCI-H1299; assay: Antiproliferative against human NCI-H1299 cells assessed as inhibition of cell viability measured after 72 hrs by fluorescence based assay; format: functional
# Outline: (§2)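 Cells in RPMI-1640 with 10% FBS, 37 °C, 5% CO2, seeded at 1000 cells/well and cultured overnight. Treated with compound (0.25–10 μM) for 72 h. Relative cell number from DNA content by CyQUANT Direct, with 60 min detection reagent and fluorescence read at 485/535 nm. Normalized to DMSO control. Mean ± SD of three experiments.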
# [6] = test system: A549; assay: Inhibition of colony formation in human A549 cells assessed as colony size measured after 5 days by crystal violet staining method; format: functional, cell-based; conditions: dose 1-10 µM, time 5.0 day, DDE = dose-dependent effect; outline: as §1
# [7] = test system: HCC827; assay: Inhibition of colony formation in human HCC827 cells at 10 uM measured after 5 days by crystal violet staining method; format: functional; conditions: HCC827, 120 h, time 5 day; outline: as §1
# [8] = test system: A549; assay: Antiproliferative against human A549 cells assessed as inhibition of cell viability at 1 uM measured after 72 hrs by fluorescence based assay; format: functional; outline: as §2
# [9] = test system: NCI-H1650; assay: Inhibition of colony formation in human NCI-H1650 cells assessed as colony size measured after 5 days by crystal violet staining method; format: functional, cell-based; conditions: dose 1-10 µM, time 5.0 day, DDE = dose-dependent effect; outline: as §1
# [10] = test system: HCC827; assay: Inhibition of colony formation in human HCC827 cells assessed as colony number measured after 5 days by crystal violet staining method; format: functional, cell-based; conditions: dose 1-10 µM, time 5.0 day, DDE = dose-dependent effect; outline: as §1
# [11] = test system: A549; assay: Antiproliferative against human A549 cells assessed as inhibition of cell viability measured after 72 hrs by fluorescence based assay; format: functional; outline: as §2
# [12] = test system: NCI-H1650; assay: Antiproliferative against human NCI-H1650 cells assessed as inhibition of cell viability measured after 72 hrs by fluorescence based assay; format: functional; outline: as §2
# [13] = test system: A549; assay: Inhibition of colony formation in human A549 cells at 10 uM measured after 5 days by crystal violet staining method; format: functional; conditions: A549, 120 h, time 5 day; outline: as §1
# [14] = test system: NCI-H1650; assay: Inhibition of colony formation in human NCI-H1650 cells at 10 uM measured after 5 days by crystal violet staining method; format: functional; conditions: NCI-H1650, 120 h, time 5 day; outline: as §1
# [15] = test system: A549; assay: Induction of cell cycle arrest in human A549 cells assessed as accumulation of cells in G0/G1 phase for 2 days by flow cytometry analysis; format: functional, cell-based; conditions: dose 5-10 µM, time 2.0 day, DDE = dose-dependent effect
# Outline: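 A549 seeded at 1 × 10^5 per well and treated next day with compound or vehicle for 48 h. Cells trypsinized, then stained with 20 μg/mL propidium iodide plus 0.1% Triton X-100 for 15 min at room temperature. 30 000 cells acquired by flow cytometry and G0/G1, S and G2/M fractions gated. n = 3, mean ± SD.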
# [16] = test system: HCC827; assay: Antiproliferative against human HCC827 cells assessed as inhibition of cell viability measured after 72 hrs by fluorescence based assay; format: functional; outline: as §2
# [17] = test system: A549; assay: Inhibition of MIF2 related signalling pathway assessed as inhibition of MIF2 induced ERK phosphorylation in human A549 cells in presence of recombinant MIF2 incubated for 15 min by Western blot analysis; format: cell-based; conditions: dose 0.1-10 µM, DDE = dose-dependent effect
# Outline: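 A549 (3 × 10^5/well) grown overnight in RPMI with 0.5% FBS. Stimulated 15 min with recombinant MIF2 (100 ng/mL, serum-free), alone or preincubated with compound. Lysed in RIPA with phosphatase/protease inhibitors, and 20 μg protein blotted for pERK, ERK and GAPDH. pERK:ERK densitometry normalized to control; n = 2.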
# [18] = species: Homo sapiens; assay: Stabilization of human recombinant MIF2 expressed in bacterial expression system assessed as apparent melting temperature by fluorescence based thermal shift assay; conditions: DDE = dose-dependent effect
# Outline: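 Recombinant MIF2 expressed from pET20b(+) in E. coli BL21(DE3) and purified by Q sepharose, phenyl sepharose and size exclusion (trimer), in 20 mM sodium phosphate pH 8.0. Fluorescence-based thermal shift read-out: apparent melting temperature with compound versus DMSO control, with ΔTm as the difference.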
# [19] = test system: NCI-H1299; assay: Inhibition of colony formation in human NCI-H1299 cells assessed as colony size measured after 5 days by crystal violet staining method; format: functional, cell-based; conditions: dose 1-10 µM, time 5.0 day, DDE = dose-dependent effect; outline: as §1
# [20] = test system: NCI-H1299; assay: Inhibition of colony formation in human NCI-H1299 cells assessed as colony number measured after 5 days by crystal violet staining method; format: functional, cell-based; conditions: dose 1-10 µM, time 5.0 day, DDE = dose-dependent effect; outline: as §1
# [21] = test system: HCC827; assay: Inhibition of colony formation in human HCC827 cells assessed as colony size measured after 5 days by crystal violet staining method; format: functional, cell-based; conditions: dose 1-10 µM, time 5.0 day, DDE = dose-dependent effect; outline: as §1
# [22] = test system: NCI-H1650; assay: Inhibition of colony formation in human NCI-H1650 cells assessed as colony number measured after 5 days by crystal violet staining method; format: functional, cell-based; conditions: dose 1-10 µM, time 5.0 day, DDE = dose-dependent effect; outline: as §1
# [23] = species: Homo sapiens; assay: Substrate activity at MIF2 tautomerase (unknown origin) assessed as rate constant Kcat
# Outline: (§3)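 Keto-enol tautomerization kinetics with phenylpyruvate, 4-chloro-, 4-hydroxy- and 4-methoxyphenylpyruvate as substrates. Initial conversion velocities taken from the linear first 3 min of UV absorbance increase. Kcat, Km and Kcat/Km derived from these rates.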
# [24] = species: Homo sapiens; assay: Substrate activity at MIF2 tautomerase (unknown origin) assessed as rate constant Km; outline: as §3
# [25] = species: Homo sapiens; assay: Substrate activity at MIF2 tautomerase (unknown origin) assessed as ratio of Kcat to Km; outline: as §3
# [26] = Inhibition of human MIF2 tautomerase activity expressed in Escherichia coli by anion-exchange chromatography
# [27] = Inhibition of MIF2 (unknown origin); parameters: species or system Homo sapiens
compound,measurement,setting,value
Cc1c(-c2ccc(Cl)cc2)sc2nc(CCl)[nH]c(=O)c12,IC50,[1],17 µM
Cc1c(-c2ccc3c(c2)OCO3)sc2[nH]c(=O)n(Cc3ccccc3)c(=O)c12,IC50,[1],4.6 µM
Nc1sc(-c2ccccc2)cc1C(=O)NCC1CCOC1 (centres undefined),IC50,[1],168 µM
O=c1[nH]c2scc(-c3ccc(Cl)cc3)c2c(=O)n1Cc1ccccc1,IC50,[1],27 µM
Cc1c(-c2ccc(Cl)c(Cl)c2)sc2[nH]c(=O)n(Cc3ccccc3)c(=O)c12,IC50,[1],1.9 µM
Cc1c(-c2cccc(C(F)(F)F)c2)sc2[nH]c(=O)n([C@@H](C)c3cccc4ccccc34)c(=O)c12,solubility,[2],15 µg/mL
same,IC50,[1],2.5 µM
Cc1c(-c2cccc(C(F)(F)F)c2)sc2[nH]c(=O)n(Cc3cccc4ccccc34)c(=O)c12,IC50,[1],0.81 µM
Nc1sc(-c2ccc(Cl)cc2)cc1C(=O)NCCc1ccccc1,IC50,[1],84 µM
Cc1c(-c2cccc(C(F)(F)F)c2)sc2[nH]c(=O)n([C@H](C)c3cccc4ccccc34)c(=O)c12,inhibition,[3],Dde
same,inhibition at 10 µM,[4],90%
same,Activity,[5]; DDE = dose-dependent effect,Dde
same,IC50,"[5]; NCI-H1299, 72 h",7.6 µM
same,inhibition,[6],Dde
same,inhibition at 10 µM,[7],90%
same,Activity,[8],Active
same,inhibition,[9],Dde
same,solubility,[2],16 µg/mL
same,inhibition,[10],Dde
same,IC50,"[11]; A549, 72 h",3 µM
same,Activity,[11]; DDE = dose-dependent effect,Dde
same,Activity,[12]; DDE = dose-dependent effect,Dde
same,IC50,"[12]; NCI-H1650, 72 h",5.3 µM
same,inhibition at 10 µM,[13],90%
same,inhibition at 10 µM,[14],90%
same,Activity,[15],Dde
same,Activity,[16]; DDE = dose-dependent effect,Dde
same,IC50,"[16]; HCC827, 72 h",5.2 µM
same,inhibition,[17],Dde
same,deltaTm,[18],Dde
same,inhibition,[19],Dde
same,inhibition,[20],Dde
same,inhibition,[21],Dde
same,inhibition,[22],Dde
same,IC50,[1],1 µM
CCCCNC(=O)c1c(N)sc(-c2ccc(Cl)cc2)c1CCCC,IC50,[1],15 µM
Cc1c(-c2cccc(C(F)(F)F)c2)sc(N)c1C(=O)N[C@H](C)c1cccc2ccccc12,IC50,[1],4.2 µM
Cc1c(-c2ccc(Cl)cc2)sc2[nH]c(=O)n(-c3ccccc3)c(=O)c12,IC50,[1],19 µM
COc1cccc(Cc2nc3sc(-c4ccc(Cl)cc4)c(C)c3c(=O)[nH]2)c1,IC50,[1],4.3 µM
CCCCNC(=O)c1cc(-c2ccccc2)sc1NC(C)=O,IC50,[1],41 µM
CCCCCCCCNC(=O)c1cc(-c2ccccc2)sc1N,IC50,[1],13 µM
CCCCNC(=O)c1cc(-c2ccc(Br)cc2)sc1N,IC50,[1],7.2 µM
Cc1c(-c2ccc(Cl)cc2)sc2[nH]c(=O)n(Cc3ccc(C(F)(F)F)cc3)c(=O)c12,IC50,[1],4.8 µM
Cc1c(-c2cccc(C(F)(F)F)c2)sc2[nH]c(=O)n(Cc3ccccc3)c(=O)c12,IC50,[1],1.7 µM
Cc1c(-c2cccc(C(F)(F)F)c2)sc(N)c1C(=O)NCc1cccc2ccccc12,IC50,[1],2.6 µM
Cc1c(-c2ccccc2)sc2[nH]c(=O)n(-c3ccccc3)c(=O)c12,IC50,[1],> 100 µM
C=CCn1c(=O)[nH]c2sc(-c3ccc(Cl)cc3)cc2c1=O,IC50,[1],15 µM
Cc1c(-c2ccc(Cl)cc2)sc2[nH]c(=O)n(Cc3ccccc3)c(=O)c12,IC50,[1],5.1 µM
Cc1c(-c2cccc(C(F)(F)F)c2)sc(N)c1C(=O)N[C@@H](C)c1cccc2ccccc12,IC50,[1],7.9 µM
Cc1c(-c2ccccc2)sc2[nH]c(=O)n(Cc3ccccc3)c(=O)c12,IC50,[1],7.6 µM
phenylpyruvate,kcat,[23],132 s⁻¹
same,Km,[24],2.4 mM
same,kcat/Km,[25],5.5 10^4/M/s
CCCCNC(=O)c1cc(-c2ccc(Cl)cc2)sc1N,IC50,[1],15 µM
Nc1sc(-c2ccc(Cl)cc2)cc1C(=O)NCCc1ccc(Cl)cc1,IC50,[1],36 µM
Cc1c(-c2ccc(Cl)cc2Cl)sc2[nH]c(=O)n(Cc3ccccc3)c(=O)c12,IC50,[1],3.5 µM
Cc1c(-c2ccc(Cl)cc2)sc2nc(Cc3ccccc3)[nH]c(=O)c12,IC50,[1],15 µM
O=C(O)c1cccc(-c2cc(C(=O)O)ncc2C(=O)O)c1,IC50,[26],27 µM
same,IC50,[1],47 µM
Cc1c(-c2ccc(F)cc2)sc2nc(Cc3ccccc3)[nH]c(=O)c12,IC50,[1],17 µM
O=c1[nH]c2scc(-c3ccccc3)c2c(=O)n1Cc1ccccc1,IC50,[1],36 µM
CCOCCNC(=O)c1cc(-c2ccc(Cl)cc2)sc1N,IC50,[1],> 100 µM
4-methoxyphenylpyruvate,kcat,[23],28 s⁻¹
same,Km,[24],6.7 mM
same,kcat/Km,[25],0.43 10^4/M/s
4-hydroxylphenylpyruvate,kcat,[23],13 s⁻¹
same,Km,[24],3.62 mM
same,kcat/Km,[25],0.37 10^4/M/s
CCCCNC(=O)c1cc(-c2ccccc2)sc1NC(=O)CCC,IC50,[1],39 µM
4-chlorophenylpyruvate,kcat,[23],68 s⁻¹
same,Km,[24],2.17 mM
same,kcat/Km,[25],3.2 10^4/M/s
CCCCn1c(=O)[nH]c2sc(-c3ccccc3)cc2c1=O,IC50,[1],16 µM
Ic1cc(-c2ccccc2)ncn1,IC50,[27],> 100 µM
